procasp3 activ = activators of human procaspase-3 | recombinant procaspase-3 D3A, Ac-DEVD-pNA absorbance 405 nm | P42574 | activation, % at 8.5 µM | actives 0.11% (n = 330,000);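 active = activation above the mean of all tested compounds plus 3 SD, cut at about 21% in these data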
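System: Procaspase-3 D3A mutant. Medium: Zinc-free 300 mM NaCl, 50 mM HEPES, 0.01% Triton X-100. Schedule: 1 h preincubation plus 2 h reaction at 25 °C. Measured by: 405 nm absorbance of p-nitroaniline, reads at 0 and 120 min. Read-out: percent activation relative to control range.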
VLA-4 inh = inhibition in a human VLA-4 binding assay. P13612. VLA-4 expressing cells, ligand binding flow cytometry. inhibition, % (about 7 µM as worked out from the volumes in the protocol). actives 0.2% (n = 330,000); in the data active = inhibition above about 50%
procasp7 counter = counter-screen for procaspase-3 activators: activators of human procaspase-7; P55210; recombinant procaspase-7, Ac-DEVD-pNA absorbance 405 nm; D23A/D198A/D206A triple mutant, cannot self-cleave; scale: DMSO 0, 5 µM enzyme 100; actives 0.093% (n = 330,000); activation, % at 8.5 µM; AID 463210;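 active = percent activation above the screen-wide mean plus 3 SD, cut at about 25% in these data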
Target sequence (P55210 whole entry D23A/D198A/D206A): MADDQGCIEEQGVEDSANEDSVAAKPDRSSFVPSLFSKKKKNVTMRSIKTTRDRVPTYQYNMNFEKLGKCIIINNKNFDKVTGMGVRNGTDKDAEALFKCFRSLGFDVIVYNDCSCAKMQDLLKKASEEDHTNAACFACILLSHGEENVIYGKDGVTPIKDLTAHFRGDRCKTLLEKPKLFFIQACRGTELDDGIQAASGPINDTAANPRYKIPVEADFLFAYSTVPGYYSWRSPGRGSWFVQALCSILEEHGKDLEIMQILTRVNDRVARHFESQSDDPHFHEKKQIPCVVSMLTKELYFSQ
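System: Procaspase-7 triple mutant (PC-7 D3A); measure: % activation from two-timepoint absorbance difference, scaled to controls; times: 1 h compound preincubation, 2 h substrate cleavage, 25 °C; also added: Ac-DEVD-pNA substrate, 400 µM as added; measured by: Epi-absorbance of released pNA at 405 nm, two timepoints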
Hep lipid drop = hepatic lipid droplet formation modulation | actives 0.4% (n = 240,000) | inhibition, % at 6.5 µM | AML12 mouse hepatocytes, oleate lipid droplets, BODIPY imaging | AID 1656;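 active = lipid droplet intensity inhibited by at least 50%, with more than 500 cells counted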
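Assay system: AML12 mouse liver cells | Compound dosing: One dose, 6.5 µM compound | Read-out basis: Droplet intensity reduction, % inhibition | Measured by: Fluorescence imaging, 20x objective, two fields per well | Schedule: Overnight treatment with compound plus oleate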
GRK2 inh = blocks RNA aptamer binding to human GRK2; actives 0.59% (n = 330,000); P25098; AID 488847; inhibition of aptamer binding, % at 10 µM; bead flow cytometry, FAM-aptamer displacement from GRK2;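 active = inhibition of aptamer binding above 40%, roughly 3 SD of noise, on plates passing a quality check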;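 note: median bead fluorescence of bound FAM aptamer so fluorescent compounds give negative values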
GASC-1 inh = blocks human GASC-1 demethylase activity; Q9H3R0; GST-JMJD2C(1-420) H3K9me3 demethylation, DELFIA europium; inhibition, % at 2.35 µM; actives 0.069% (n = 330,000);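 active = more than half of a compound's replicate wells show inhibition beyond 50%, single wells judged on their own value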;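 note: signal counts dimethyl H3K9 product captured on neutravidin plate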
Target sequence (Q9H3R0 1-420 limits assumed): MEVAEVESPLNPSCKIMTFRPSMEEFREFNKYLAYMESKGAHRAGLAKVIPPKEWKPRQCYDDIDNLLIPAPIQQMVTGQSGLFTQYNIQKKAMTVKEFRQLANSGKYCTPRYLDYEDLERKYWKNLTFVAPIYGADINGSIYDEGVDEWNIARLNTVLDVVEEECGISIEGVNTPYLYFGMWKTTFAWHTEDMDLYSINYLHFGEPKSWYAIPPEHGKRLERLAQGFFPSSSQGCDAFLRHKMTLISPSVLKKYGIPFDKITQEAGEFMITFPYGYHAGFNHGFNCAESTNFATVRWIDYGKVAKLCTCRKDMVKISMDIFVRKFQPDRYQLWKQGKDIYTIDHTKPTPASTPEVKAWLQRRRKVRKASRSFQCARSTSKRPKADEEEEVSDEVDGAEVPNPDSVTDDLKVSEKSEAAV
VLA-4 mod pick = confirmation of allosteric modulators of human VLA-4 integrin; shares compounds with VLA-4 inh; U937 cells, HUTS-21 LIBS mAb binding, flow cytometry; LDV ligand present at threefold Kd; inhibition, % at 6.7 µM; actives 2% (n = 1,300); in the data active = inhibition above about 40%
Each line names hits and unclear results; the compound was inactive in the other large screens (follow-up assays come after a bar, where shown). Most compounds without a hit are left out; they make up all but 1.3% or so of the library.

COc1ccc(C2c3ccc4ccccc4c3Oc3ncn(CCCN(C)C)c(=N)c32)cc1 (stereo unspecified)	none | VLA-4 mod pick inactive
COc1ccccc1NC(=O)Cc1ccsc1	none
COCCn1nnnc1C(c1ccccc1OC)N1CCN(C(=O)c2ccco2)CC1 (stereo unspecified)	none
CCN1CCN(c2nc(Nc3cccc(OC)c3)nc(N)c2[N+](=O)[O-])CC1	none | VLA-4 mod pick inactive
Cc1cc(C=O)c(C)n1-c1sc2c(c1C(=O)O)CCCC2	VLA-4 inh 52 | VLA-4 mod pick inactive
O=c1c2[nH]c3ccc(F)cc3c2ncn1CCN1CCOCC1	none (no result: Hep lipid drop)
COC(=O)[C@]1(Cc2ccccc2)N[C@H](CN(C)C(=O)NC(C)C)[C@@H]2C(=O)N(Cc3ccccc3)C(=O)[C@@H]21	none (no result: Hep lipid drop)
CCOC(=O)C1(S(=O)(=O)c2ccc(Cl)cc2)CCN(Cc2ccc(C)cc2)CC1	none (no result: Hep lipid drop) | VLA-4 mod pick inactive
Cc1ccc(C(=O)OCC(=O)Nc2cccc(Cl)c2C)c(O)c1	none | VLA-4 mod pick inactive
O=c1c2[nH]c3ccc(Br)cc3c2ncn1CCCn1ccnc1	none (no result: Hep lipid drop) | VLA-4 mod pick inactive
O=C(Cn1c(=O)oc2ccccc21)NCCc1ccccc1	none | VLA-4 mod pick inactive
COC(=O)c1cccnc1-n1c(=O)c2cccnc2n(Cc2cccc([N+](=O)[O-])c2)c1=O	VLA-4 inh 67 | VLA-4 mod pick inactive
Cc1nc(SCC(=O)N2CCCC2=O)nc(C)c1C	none (no result: Hep lipid drop)
Cc1c(NC(=O)CSc2nc(-c3ccco3)cc(C(F)(F)F)n2)c(=O)n(-c2ccccc2)n1C	VLA-4 inh 93 | VLA-4 mod pick inactive
COc1ccc(S(=O)(=O)N2CCCC(C(=O)NCc3cccnc3)C2)cc1OC (stereo unspecified)	VLA-4 inh 51 (no result: Hep lipid drop) | VLA-4 mod pick inactive
COC(=O)CC1C(=O)NCCN1C(=O)c1ccc([N+](=O)[O-])cc1 (stereo unspecified)	none (no result: Hep lipid drop)
COC1=CC(=O)C[C@@H](C)[C@]12Oc1c(Cl)c(OC)cc(OC)c1C2=O	VLA-4 inh 54 | VLA-4 mod pick inactive
COc1ccc(C2CC(=O)Nc3cc(OC)c(OC)cc32)cc1Br (stereo unspecified)	none (no result: procasp3 activ, procasp7 counter) | VLA-4 mod pick inactive
C=CCC1(CC=C)CCCN1C(=O)c1cc(COc2ccccc2SC)on1	none
Cc1cc(NC(=O)CSc2ccc3nnc(-c4ccc(Cl)cc4)n3n2)no1	none | VLA-4 mod pick inactive
COc1ccccc1N1CCN(Cc2nc(-c3ccc(F)cc3)oc2C)CC1	VLA-4 inh 52 | VLA-4 mod pick inactive
CS(=O)(=O)c1cccc(C(=O)NCc2ccc(F)cc2)c1	VLA-4 inh 93 | VLA-4 mod pick inactive
O=C(Cn1c(=O)oc2ccccc21)Nc1ccc(F)cc1	none
CCOc1ccc(NC(=O)CN(C)C(=O)c2cc(S(=O)(=O)N3CCCCC3)ccc2C)cc1OCC	none (no result: Hep lipid drop)
CCN(CC)c1ccc(CNc2ccc3c(c2)ncn3C(C)(C)C)cc1	VLA-4 inh 54 (no result: GASC-1 inh) | VLA-4 mod pick inactive
CCOc1ccc(S(=O)(=O)n2nc(C)c(S(=O)(=O)N3CCOCC3)c2C)cc1	VLA-4 inh 100.0 | VLA-4 mod pick inactive
Cc1c(OCC(=O)N2CCC(C(N)=O)CC2)ccc2c1oc(=O)c1ccccc12	none
CCCN(C(=O)CSc1nc(C2CC2)n(-c2ccccc2)n1)C1CCS(=O)(=O)C1 (stereo unspecified)	none (no result: Hep lipid drop)
COc1ccccc1N1CCN(CCCn2c(=S)[nH]c3ccccc3c2=O)CC1	none
Nc1c(N(CCCO)C(=O)C2CCCCC2)c(=O)[nH]c(=O)n1Cc1ccccc1	none (no result: Hep lipid drop)
COc1cc(C(=O)OCC(=O)Nc2c(F)c(F)c(F)c(F)c2F)cc(OC)c1OC	none (no result: Hep lipid drop) | VLA-4 mod pick inactive
CCOC(=O)C1CCCN(C(=S)NC(=O)/C=C/c2ccc(F)cc2)C1 (stereo unspecified)	none
COc1ccc(C)cc1N/C(N)=N/c1nc(C)cc(C)n1	none
Cc1ccc(NS(=O)(=O)c2ccc3c(c2)CC(=O)N3)cc1F	none (no result: Hep lipid drop) | VLA-4 mod pick inactive
CCOC(=O)C1CCCN(C(=O)COc2ccc(S(=O)(=O)N3CCOCC3)cc2)C1 (stereo unspecified)	none (no result: Hep lipid drop)
CCCS(=O)(=O)N1CCC(C(=O)NC2CCC(C)CC2)CC1 (stereo unspecified)	VLA-4 inh 92.5 (no result: Hep lipid drop) | VLA-4 mod pick inactive
Cc1ccc(C(=O)c2cc([N+](=O)[O-])ccc2N2CCOCC2)cc1C	none | VLA-4 mod pick inactive
COc1ccc(/C=N/OCC(=O)N2CCCC2)c(OC)c1	none
Cc1nc(NC(=O)c2ccc(-c3cc4ccccc4oc3=O)cc2)ccc1Br	none | VLA-4 mod pick inactive
CC(=O)c1ccc(S(=O)(=O)Nc2ccc(N3CCOCC3)cc2)cc1	none
CN(C)CCCNC(=O)C[C@H]1C[C@H](C(=O)N2CCCCC2)[C@@]2(CCc3ccccc3)c3[nH]c4ccc(Cl)cc4c3CCN2C1=O	none (no result: VLA-4 inh, Hep lipid drop, GASC-1 inh)
Nc1ncnc2c1ncn2[C@@H]1O[C@H](CNCc2cccc(C#Cc3ccccc3)c2)[C@@H](O)[C@H]1O	none (no result: VLA-4 inh, Hep lipid drop, GASC-1 inh)
O=C1NCC(=O)N2CCC[C@@H]12	VLA-4 inh 54 (no result: Hep lipid drop) | VLA-4 mod pick inactive
CCN(CC(=O)Nc1ccc(NC(C)=O)cc1)C(=O)/C=C/c1cccs1	VLA-4 inh 54 | VLA-4 mod pick inactive
CCN(CC)c1ccc(C2CC(=O)Nc3cc(OC)c(OC)cc32)cc1 (stereo unspecified)	none | VLA-4 mod pick inactive
COc1cc(/C=C/c2noc(-c3ccccc3O)n2)cc(OC)c1OC	none | VLA-4 mod pick inactive
O=C(NC1CCCC1)C1CCN(S(=O)(=O)c2ccccc2)CC1	none
Nc1c(C(=O)NCCc2ccccc2)nnn1Cc1ccc(Cl)cc1	none
O=C(Nc1ccc(Br)cc1)Nc1ccccc1Cl	none | VLA-4 mod pick inactive
COC(=O)c1ccc(NC(=S)N2CCN(CCO)CC2)cc1	none
Cc1ccccc1-n1c(SCC(=O)N2CCN(c3ccccc3)CC2)nnc1-c1ccncc1	VLA-4 inh 50.4 (no result: Hep lipid drop) | VLA-4 mod pick inactive
O=C1CCCc2ccccc2N1Cc1cccc(F)c1	none
O=C(NCCc1nc2ccccc2[nH]1)c1ccc(Cl)c([N+](=O)[O-])c1	none
CCN(C[C@H]1N[C@@](Cc2ccccc2)(C(=O)OC)[C@H]2C(=O)N(Cc3ccccc3)C(=O)[C@@H]12)S(=O)(=O)c1ccc(OC)cc1	none (no result: Hep lipid drop)
COc1ccc([C@H]2C(C(=O)O)=C[C@@H](CC3CCCC3)N2S(=O)(=O)c2ccc(C)cc2)cc1OC	none (no result: Hep lipid drop, GASC-1 inh) | VLA-4 mod pick inactive
